High-throughput results from PubChem.
aSyn 5UTR inh: MLPCN primary screen, SNCA 5' untranslated region; actives 0.82% (n = 300,000); AID 1813, 2009; inhibition, % (tested at 7.5 µM); alpha-synuclein 5'UTR reporter, inhibitor activity; in the data active = inhibition above about 60%;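 also: H4 neuroglioblastoma cells stably carrying SNCA 5'UTR luciferase fusion; 0% = DMSO wells and 100% = positive control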
IMP-1 inhibitor: IMP-1 metallo-beta-lactamase inhibitors, primary screen, biochemical, epi-absorbance readout, Pseudomonas aeruginosa enzyme. metallo-beta-lactamase IMP-1 (Pseudomonas aeruginosa). purified IMP-1, nitrocefin hydrolysis, epi-absorbance fluorescence. inhibition, % at 5.6 µM. actives 0.45% (n = 290,000);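 active = inhibition above the mean plus 3 SD of all compounds in the same screening run, cut at about 4.5% in these data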;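 also: 0% = IMP-1 with DMSO and 100% = DMSO wells lacking enzyme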
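system = purified recombinant IMP-1 beta-lactamase | amount = 0.2 nM IMP-1, as dispensed | medium = HEPES buffer pH 7.1 with ZnSO4 and Brij 35 | times = 25 °C, 15 min preincubation, 25 min reaction | detection = plate fluorescence quenching by hydrolysis product, ex 480/em 530 nm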
Jurkat NFkB inh: inhibitors of induced NF-kB luciferase reporter, primary screen, TCR NF-kB activation inhibitor project, cell-based, luminescence, uHTS. Jurkat, PMA/ionomycin-induced NF-kB luciferase reporter. inhibition, % at 4 µM. actives 0.53% (n = 330,000); in the data active = inhibition above about 50%
Mdm2-MdmX inh: inhibitors of human Mdm2-MdmX association, primary screen, cell-based, luminescence, split luciferase, SaOS-2, uHTS. SaOS-2 split-luciferase Mdm2/MdmX complementation. actives 3% (n = 330,000). inhibition, % at 8 µM. AID 485346, 2010;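 active = inhibition of at least 50% at 8 µM in the primary screen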
Target sequence (O15151 whole entry, looked up): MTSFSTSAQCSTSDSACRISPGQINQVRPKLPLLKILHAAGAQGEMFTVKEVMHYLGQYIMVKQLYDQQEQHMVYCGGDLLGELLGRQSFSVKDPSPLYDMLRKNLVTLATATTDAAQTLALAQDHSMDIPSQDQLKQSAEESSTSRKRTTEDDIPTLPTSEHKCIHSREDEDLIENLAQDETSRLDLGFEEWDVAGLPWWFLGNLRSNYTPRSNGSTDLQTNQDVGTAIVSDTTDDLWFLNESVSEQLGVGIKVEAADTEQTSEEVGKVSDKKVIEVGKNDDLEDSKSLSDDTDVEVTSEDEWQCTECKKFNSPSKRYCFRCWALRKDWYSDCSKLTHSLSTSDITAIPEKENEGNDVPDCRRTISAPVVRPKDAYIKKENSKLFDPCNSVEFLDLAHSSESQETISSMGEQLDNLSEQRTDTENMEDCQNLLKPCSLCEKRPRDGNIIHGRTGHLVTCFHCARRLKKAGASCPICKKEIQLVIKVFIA
Target sequence (Q00987 whole entry, looked up): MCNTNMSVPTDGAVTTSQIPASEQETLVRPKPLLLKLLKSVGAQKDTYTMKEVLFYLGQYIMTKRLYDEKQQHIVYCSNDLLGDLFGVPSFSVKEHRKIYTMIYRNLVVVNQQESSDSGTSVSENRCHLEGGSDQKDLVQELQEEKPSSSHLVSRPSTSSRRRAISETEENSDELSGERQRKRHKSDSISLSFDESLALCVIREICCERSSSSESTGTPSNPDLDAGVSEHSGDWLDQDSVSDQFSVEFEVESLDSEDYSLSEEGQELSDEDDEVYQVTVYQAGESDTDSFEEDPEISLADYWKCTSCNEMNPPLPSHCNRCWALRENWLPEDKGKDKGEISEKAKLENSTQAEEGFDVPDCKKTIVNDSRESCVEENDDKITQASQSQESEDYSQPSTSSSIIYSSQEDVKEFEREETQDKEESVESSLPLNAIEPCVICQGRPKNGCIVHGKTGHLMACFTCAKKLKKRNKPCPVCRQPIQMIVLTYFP
VIM-2 inhibitor: VIM-2 metallo-beta-lactamase inhibitors, primary screen, biochemical, epi-absorbance readout, Pseudomonas aeruginosa enzyme; actives 0.89% (n = 290,000); AID 1527, 2009; purified VIM-2, nitrocefin hydrolysis, epi-absorbance fluorescence; inhibition, % at 5.6 µM;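 active = inhibition above the mean of all tested compounds plus 3 SD, cutoff set per screening run, cut at about 7.5% in these data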;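 also: red hydrolysis product quenches plate fluorescence so inhibitors raise well fluorescence; 0% = enzyme with DMSO and 100% = DMSO without enzyme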
697 NFkB inh: inhibitors of PMA/ionomycin-induced NF-kB reporter, 697 cells, primary screen, B-cell NF-kB inhibitor project, cell-based, luminescence, uHTS; 697 B-cell NF-kB luciferase reporter, 16 h; inhibition, % at 4 µM; actives 0.33% (n = 330,000); in the data active = inhibition above about 35%
697 NFkB conf: PMA/ionomycin-induced NF-kB reporter inhibitors, 697 retest, confirmation, B-cell NF-kB inhibitor project, cell-based, luminescence, single concentration; shares compounds with 697 NFkB inh; 697 B-cell NF-kB luciferase, 16 h; inhibition, % at 4 µM; actives 35% (n = 2,000); AID 449746, 2010; in the data active = inhibition mostly above about 28%, no sharp cut-off; inactive = mostly below about 22%
Mdm2-MdmX conf: Mdm2-MdmX complex disruptors, retested hits, confirmation, luminescence, single concentration. shares compounds with Mdm2-MdmX inh. Mdm2-MdmX binding, luminescent assay. inhibition, % at 8 µM. actives 55% (n = 10,000). AID 489028, 2010; in the data active = inhibition above about 40%
FLuc counter: full-length luciferase signal inhibition, confirmation, counter-screen for Mdm2/MdmX interaction inhibitor project, cell-based, single concentration, SaOS-2; inhibition, % at 8 µM; actives 77% (n = 6,200); shares compounds with Mdm2-MdmX inh; SaOS-2 full-length luciferase counterscreen, luminescence;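 active = mean inhibition at 8 µM reaching about 37%, which flags the compound as non-specific, limit read from the data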;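 also: p53-null SaOS-2 cells with luciferase driven by a doxycycline-inducible promoter; compound on cells about two nights before reading with doxycycline added after day one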
* = called active by the depositor; i = inactive; nt = no result given. Most compounds without a hit are left out; they make up all but 4.7% or so of the library.

SMILES	aSyn 5UTR inh	IMP-1 inhibitor	Jurkat NFkB inh	Mdm2-MdmX inh	VIM-2 inhibitor	697 NFkB inh	697 NFkB conf	Mdm2-MdmX conf	FLuc counter
Cc1ccc2nc(NNC(=O)c3ccc4c(c3)OCCO4)sc2c1	-30.3	-1.3	-1.0	8.7	-4.6	-18.9	nt	nt	nt
COc1ccc2cc(-c3cc(C(=O)O)c4ccccc4n3)ccc2c1	77.7*	-1.2	-18.5	-150.7	-1.6	-344.5	-351.0	nt	nt
O=C(Nc1cccc(-c2csc(Nc3ccccc3)n2)c1)c1cc([N+](=O)[O-])cc(C(F)(F)F)c1	-87.4	1.5	-3.5	1.2	1.6	5.0	nt	nt	nt
Cn1c(=O)n(C)c2cc(NS(=O)(=O)c3ccccc3)ccc21	-26.7	-3.3	-1.7	50.7*	-2.1	35.8*	32.3*	19.1	nt
CC1COc2ccccc2N1S(=O)(=O)c1cc(Cl)ccc1Cl (configuration not stated)	10.5	-2.1	-4.2	5.1	-3.1	8.8	nt	nt	nt
O=C1CC(c2ccc3c(c2)OCCO3)Oc2ccc([N+](=O)[O-])cc21 (configuration not stated)	-163.4	-1.8	-130.3	72.1*	-0.5	-256.2	-228.2	72.5*	144.5*
COc1cc(N2Cc3ccccc3C2)ccc1C=O	-150.9	-1.8	-40.5	-17.1	0.8	-250.1	-209.2	nt	nt
CCn1c(=O)cc(SCC(=O)N2CCN(c3ccccc3OC)CC2)c2ccccc21	-10.7	-0.7	-3.8	62.2*	-1.8	36.3*	9.4	37.4	nt
CC(C)(C)c1ccc(-c2noc(CCC(=O)Nc3cccnc3)n2)cc1	76.9*	-1.7	-54.3	54.8*	-2.1	90.8*	91.3*	53.0*	22.3
CCn1c(=O)cc(SCC(=O)N2CCN(C(=O)c3ccco3)CC2)c2ccccc21	-10.0	0.1	6.2	53.2*	1.4	53.4*	38.3*	32.1	nt
COc1ccc(-c2nn(C)c(=O)c3ccccc23)cc1NS(C)(=O)=O	18.8	-1.6	-8.8	68.2*	5.3	38.2*	32.3*	27.1	nt
C(=N\Nc1nc2ccccc2[nH]1)/c1cccc2nccnc12	67.3*	-2.8	4.5	73.8*	0.3	-341.5	-109.7	64.9*	31.8
COc1ccc(N2CCN(C(=O)c3cc4c(-c5cccc(OC)c5)nn(C)c4s3)CC2)cc1	nt	-1.1	15.0	35.6	2.0	14.6	nt	nt	nt
Cc1nnc(SCC(=O)Nc2nc(-c3ccc(F)cc3)cs2)[nH]c1=O	0.8	-5.2	-12.5	-7.4	-6.5	-6.0	nt	nt	nt
CCN1C(=O)c2cccc3c(S(=O)(=O)Nc4ccccc4)ccc1c23	-7.4	-2.4	-1.6	81.2*	-2.6	52.2*	43.2*	73.0*	70.3*
Cc1nc2c(-c3ccc(F)cc3)cnn2c(N)c1-c1ccc(F)cc1	-150.3	-2.0	-148.8	60.5*	-7.0	-357.1	-252.3	47.0*	143.8*
CC(C)n1cc(/C=N/Nc2ccc(C(=O)O)cc2)c2ccccc21	-79.3	-1.0	7.0	27.3	0.0	-304.8	-9.9	nt	nt
CC(C)Cc1nnc(NC(=O)CCC(=O)N2CCN(c3ccc(Cl)cc3)CC2)s1	-10.5	-3.0	18.7	31.7	-3.1	3.5	nt	nt	nt
Cc1ccccc1C(=O)Nc1ccc2c(c1)CCCN2C(=O)c1cccs1	2.2	-1.4	-51.7	84.2*	0.0	i	i	68.3*	40.4*
CC(Oc1ccccc1)C(=O)NNC(=O)c1ccccn1 (configuration not stated)	45.2	-0.9	5.1	33.6	-1.5	-1.3	nt	nt	nt
C#CCN(C(=O)Nc1ccccc1)c1ccccc1	17.4	-0.7	16.2	4.3	0.6	11.8	nt	nt	nt
Cc1ccc(C)c(-n2c(-c3ccco3)n[nH]c2=S)c1	nt	nt	9.8	9.0	nt	18.9	nt	nt	nt
NS(=O)(=O)c1ccc(CCNC(=O)CSc2nc3ccsc3c(=O)n2CC2CCC(C(=O)O)CC2)cc1 (configuration not stated)	7.0	-2.4	3.4	1.8	0.2	35.6*	9.6	nt	nt
CCN1C(=O)c2cccc3c(S(=O)(=O)Nc4ccccn4)ccc1c23	-1.2	-3.4	3.5	74.7*	-0.3	58.3*	54.4*	46.5*	67.8*
CC1=CCC(C(=O)O)(C(=O)N/N=C/c2cccs2)C(c2ccc(F)cc2)C1 (configuration not stated)	-12.0	0.4	-5.0	2.5	3.8	-6.8	nt	nt	nt
SMILES	aSyn 5UTR inh	IMP-1 inhibitor	Jurkat NFkB inh	Mdm2-MdmX inh	VIM-2 inhibitor	697 NFkB inh	697 NFkB conf	Mdm2-MdmX conf	FLuc counter
O=C(NCCCN1CCOCC1)c1cc(-c2ccc(Br)cc2)on1	-12.6	-3.1	2.8	16.4	-2.4	63.1*	38.3*	nt	nt
Cc1c(C2(O)CCCCC2)[nH]c2ccc(C(F)(F)F)cc12	nt	nt	-56.8	65.9*	nt	-357.2	-175.1	30.9	61.6*
CCc1ccc(NC(=O)Nc2ccsc2C(=O)OC)cc1	-65.4	-3.2	-32.1	11.7	-1.7	-357.9	-315.4	nt	nt
COc1ccc(C(=O)CC(=O)C(=O)Nc2ccc(C)cc2Cl)cc1	-38.8	-0.5	-3.1	20.1	-2.0	-1.2	nt	nt	nt
CN1CCN(Cc2oc(CO)cc(=O)c2O)CC1	11.2	1.2	12.5	33.0	1.4	9.4	nt	nt	nt
O=C1C(c2ccnc3ccccc23)=C(O)c2ccccc21	nt	-6.2	1.5	51.7*	-2.8	-338.5	-298.4	-24.6	nt
CCCC[C@@H]1CNCCN1CCc1cc(C(F)(F)F)cc(C(F)(F)F)c1	3.1	nt	9.1	9.3	nt	8.2	nt	nt	nt
COc1ccccc1N(Cc1ccccc1)S(=O)(=O)c1cccc(C(=O)Nc2cc(C)ccn2)c1	30.2	-2.4	-94.1	68.1*	-1.4	-412.0	-445.5	56.0*	160.3*
CC(C)(C)N1C(=O)[C@H]2[C@@H](c3ccc(Br)cc3)N3C(=O)N(c4cccc(F)c4)C(=O)[C@@]3(Cc3ccccc3)[C@H]2C1=O	16.4	nt	8.2	31.0	nt	10.6	nt	nt	nt
NC(=O)c1ccc(C(=O)N/N=C/c2cccc(Oc3ccccc3)c2)cc1	-0.7	-3.2	-0.8	12.5	-2.6	-8.7	nt	nt	nt
